The values below come from ChEMBL document CHEMBL1131138, “A novel class of orally active non-peptide bradykinin B2 receptor antagonists. 3. Discovering bioisosteres of the imidazo[1,2-a] pyridine moiety” (J Med Chem, 1998).

Experiment [1] concerns the target T1, B2 bradykinin receptor (Homo sapiens, UniProt P30411).
T1 sequence (P30411 whole entry): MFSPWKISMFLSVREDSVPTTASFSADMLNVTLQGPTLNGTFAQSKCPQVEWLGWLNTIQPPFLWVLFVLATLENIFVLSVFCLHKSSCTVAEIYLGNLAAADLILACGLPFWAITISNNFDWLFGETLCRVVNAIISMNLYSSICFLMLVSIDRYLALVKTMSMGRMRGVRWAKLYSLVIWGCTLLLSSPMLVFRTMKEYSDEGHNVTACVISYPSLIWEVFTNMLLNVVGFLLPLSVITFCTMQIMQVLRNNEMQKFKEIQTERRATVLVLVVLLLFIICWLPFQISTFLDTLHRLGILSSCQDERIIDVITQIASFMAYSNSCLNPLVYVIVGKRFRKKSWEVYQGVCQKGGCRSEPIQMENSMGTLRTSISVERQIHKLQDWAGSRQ
Briefly: Inhibition specific binding of [3H]BK (1.0 nM) to human Bradykinin receptor B2 which was expressed in CHO (Chinese hamster ovary) cells by 50%. It is filed as cell-based. A digest of the protocol: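 CHO (dhfr−) cells stably expressing human B2 receptor, seeded at 3.0 × 10^4 cells/well and cultured 1 day. Whole cells incubated with 1.0 nM [3H]BK plus compound for 2 h at 4 °C in HEPES/N-methyl-D-glucamine buffer pH 7.2 with bacitracin, enalaprilat and BSA. Washed, solubilized in SDS/NaOH and counted. Nonspecific binding with 1 μM BK; DMSO below 3%; three experiments.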

Experiment [2] concerns the target T2, B2 bradykinin receptor (Cavia porcellus, UniProt O70526).
T2 sequence (O70526 whole entry): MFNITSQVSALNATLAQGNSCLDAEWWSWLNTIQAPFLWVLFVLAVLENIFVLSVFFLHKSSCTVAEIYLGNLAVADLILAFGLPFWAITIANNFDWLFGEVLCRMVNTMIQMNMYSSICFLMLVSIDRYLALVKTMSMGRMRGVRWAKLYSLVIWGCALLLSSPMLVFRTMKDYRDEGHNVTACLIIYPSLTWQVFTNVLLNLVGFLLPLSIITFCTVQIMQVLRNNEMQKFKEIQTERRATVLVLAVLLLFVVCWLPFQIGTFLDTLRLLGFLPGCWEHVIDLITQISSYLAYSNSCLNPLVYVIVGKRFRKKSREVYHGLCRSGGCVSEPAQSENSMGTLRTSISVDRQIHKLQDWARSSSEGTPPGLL
Briefly: Concentration required to inhibit specific binding of [ 3H]BK (0.06 nM) to Bradykinin receptor B2 in guinea pig ileum membrane preparations by 50%. It is filed as cell membranes. A digest of the protocol: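 Ileal membranes from male Hartley guinea pigs (0.2 mg protein/mL) in TES buffer pH 6.8 with phenanthroline, bacitracin, DTT, captopril and BSA. Incubated with 0.06 nM [3H]BK plus compound for 60 min at room temperature, then filtered through GF/B and counted by scintillation.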

In experiment [3] the test system is Cavia porcellus. The experiment in a line: Compound tested in vivo for inhibition of Bradykinin induced Bronchoconstriction in anaesthetized guinea pig at 1 mg/kg, po. It counts as functional. A digest of the protocol: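 Male Hartley guinea pigs (470–750 g), fasted overnight, anesthetized with ip pentobarbital (30 mg/kg) and ventilated at 10 mL/kg, 60 breaths/min. Given alcuronium (0.5 mg/kg iv) and propranolol (10 mg/kg sc). BK 5 μg/kg iv, with bronchoconstriction read as peak pulmonary insufflation pressure (modified Konzett–Rössler).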

The structures appear in SMILES notation.

Broadly, the IC50 is the midpoint of a concentration-inhibition curve. A low value points to greater potency. The term inhibition in vivo denotes the share of the control response that was lost under treatment. With `CC(=O)Nc1ccc(/C=C/C(=O)NCC(=O)N(C)c2ccc(Cl)c(COc3cccc4ncc(C)nc34)c2Cl)cc1`, the figures for the IC50 in experiment [1] and in experiment [2] were 2.5 nM and 2.4 nM, respectively. In experiment [3], 1 mg/kg produced 28.6% inhibition in vivo.

Take `CCc1nc2c(OCc3c(Cl)ccc(N(C)C(=O)CNC(=O)/C=C/c4ccc(C(=O)NC)cc4)c3Cl)cccc2n1C`: the 50% inhibitory concentration (IC50) was determined as 22 nM in experiment [1] and 8.7 nM in experiment [2]. Also, 1 mg/kg produced 31.7% inhibition in vivo in experiment [3].

`CNC(=O)c1ccc(/C=C/C(=O)NCC(=O)N(C)c2ccc(C)c(COc3cccc4c3nc(OC)n4C)c2C)cc1`: the values for the IC50 in experiment [1] and in experiment [2] were 7.2 nM and 1.6 nM, respectively. The inhibition in vivo at 1 mg/kg in experiment [3] came to 59.7%.

In the case of `CNC(=O)c1ccc(/C=C/C(=O)NCC(=O)N(C)c2ccc(Cl)c(COc3cccc4c3nc(OC)n4C)c2Cl)cc1`, the results for the half-inhibitory concentration (IC50) in experiment [1] and in experiment [2] were 2.2 nM and 0.83 nM, respectively. The compound also yielded an inhibition in vivo at 1 mg/kg in experiment [3] of 21.7%.
